In ChEMBL document CHEMBL1153234, “Synthesis and biological evaluation of nitrogen-containing chalcones as possible anti-inflammatory and antioxidant agents” (Bioorg Med Chem Lett, 2010) one finds Activity and inhibition data, which are given here for 27 molecules.

The source made the active and inactive calls. The calls are words filed in the database; no cut-off is given here.

For test [1], the system named is Radical scavenging activity. In words: Antioxidant activity assessed as DPPH radical scavenging activity at 10 uM. It is filed as functional. Put shortly:
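Test sample from a 1 mM stock in absolute ethanol was mixed with DPPH radical (10^-4 M in absolute ethanol). Absorbance was read at 517 nm after 20 min. Quercetin served as reference. Values are means of n = 2.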
(In general: The DPPH test is a chemical assay of radical scavenging.)

A short description of test [2]: Inhibition of trypsin at 10 uM. Put shortly: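 Trypsin (0.075 mg/mL) was preincubated 20 min with test sample from a 1 mM stock. The reaction was stopped with 5% trichloroacetic acid and centrifuged. Acid-soluble protein was measured by the Lowry method. Salicylic acid (10^-6 M) was the reference. Values are means of n = 2.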
The target in test [3] is T1, Prostaglandin G/H synthase 2 (Ovis aries) (UniProt P79208).
T1 sequence (whole entry): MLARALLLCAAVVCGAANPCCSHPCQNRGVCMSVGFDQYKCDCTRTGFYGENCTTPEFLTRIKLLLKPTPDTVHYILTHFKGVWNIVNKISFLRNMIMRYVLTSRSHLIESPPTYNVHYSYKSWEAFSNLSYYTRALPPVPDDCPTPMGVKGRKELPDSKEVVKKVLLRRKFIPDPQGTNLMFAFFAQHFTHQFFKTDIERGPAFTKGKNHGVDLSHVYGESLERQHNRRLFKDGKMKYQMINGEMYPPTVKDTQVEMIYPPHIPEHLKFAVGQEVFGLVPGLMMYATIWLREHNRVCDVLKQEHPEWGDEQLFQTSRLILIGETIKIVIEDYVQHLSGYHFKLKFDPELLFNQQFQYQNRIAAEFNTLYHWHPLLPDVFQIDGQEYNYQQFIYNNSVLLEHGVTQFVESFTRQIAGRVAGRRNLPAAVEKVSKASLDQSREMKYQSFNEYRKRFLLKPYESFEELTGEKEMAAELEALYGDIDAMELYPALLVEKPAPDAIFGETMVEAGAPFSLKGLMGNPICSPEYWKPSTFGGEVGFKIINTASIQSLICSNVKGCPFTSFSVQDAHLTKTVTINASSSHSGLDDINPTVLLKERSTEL
The test can be described thus: Inhibition of ovine COX2 at 1 mM by colorimetric assay. Put shortly: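 Ovine COX-2 was tested with a colorimetric screening kit. Enzyme, heme and assay buffer were preincubated 5 min at 25 °C with test sample added from a 1 mM solution. Colorimetric substrate and arachidonic acid were then added, followed by a further 5 min at 25 °C. Absorbance was read at 590 nm, and % activity = inhibitor-well/no-inhibitor-well absorbance × 100. Values are means of n = 2.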

The target in test [4] is T2, Beta-glucuronidase (Homo sapiens) (UniProt P08236).
T2 sequence (whole entry): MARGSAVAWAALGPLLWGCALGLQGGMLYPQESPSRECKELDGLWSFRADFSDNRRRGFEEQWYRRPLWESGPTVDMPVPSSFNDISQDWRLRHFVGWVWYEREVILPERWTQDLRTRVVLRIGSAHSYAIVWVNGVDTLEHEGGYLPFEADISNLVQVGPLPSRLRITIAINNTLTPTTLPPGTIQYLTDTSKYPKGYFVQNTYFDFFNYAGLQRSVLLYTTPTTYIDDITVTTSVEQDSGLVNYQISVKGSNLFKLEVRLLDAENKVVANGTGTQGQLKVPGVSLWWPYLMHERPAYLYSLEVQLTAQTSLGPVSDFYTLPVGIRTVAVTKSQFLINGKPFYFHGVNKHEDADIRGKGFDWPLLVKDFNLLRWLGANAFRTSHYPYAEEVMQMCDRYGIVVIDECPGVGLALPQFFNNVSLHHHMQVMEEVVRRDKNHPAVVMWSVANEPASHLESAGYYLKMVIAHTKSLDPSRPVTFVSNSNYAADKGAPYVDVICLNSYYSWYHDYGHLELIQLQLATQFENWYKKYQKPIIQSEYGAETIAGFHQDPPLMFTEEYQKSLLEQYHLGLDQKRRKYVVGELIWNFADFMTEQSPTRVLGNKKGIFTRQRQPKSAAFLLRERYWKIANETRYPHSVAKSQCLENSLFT
In words: Inhibition of beta-glucuronidase at 10 uM. Put shortly:
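Test sample from a 1 mM stock in 0.1 M acetate buffer pH 7.4 was preincubated 5 min at 37 °C with 2.5 mM p-nitrophenyl β-D-glucopyranosiduronic acid. β-Glucuronidase was then added and the mixture incubated 30 min. The reaction was stopped with 0.5 N NaOH and read at 410 nm. Salicylic acid (1 mM) was the reference. Values are means of n = 2.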

In test [5] the target is T3, Prostaglandin G/H synthase 1 (Ovis aries) (UniProt P05979).
T3 sequence (whole entry): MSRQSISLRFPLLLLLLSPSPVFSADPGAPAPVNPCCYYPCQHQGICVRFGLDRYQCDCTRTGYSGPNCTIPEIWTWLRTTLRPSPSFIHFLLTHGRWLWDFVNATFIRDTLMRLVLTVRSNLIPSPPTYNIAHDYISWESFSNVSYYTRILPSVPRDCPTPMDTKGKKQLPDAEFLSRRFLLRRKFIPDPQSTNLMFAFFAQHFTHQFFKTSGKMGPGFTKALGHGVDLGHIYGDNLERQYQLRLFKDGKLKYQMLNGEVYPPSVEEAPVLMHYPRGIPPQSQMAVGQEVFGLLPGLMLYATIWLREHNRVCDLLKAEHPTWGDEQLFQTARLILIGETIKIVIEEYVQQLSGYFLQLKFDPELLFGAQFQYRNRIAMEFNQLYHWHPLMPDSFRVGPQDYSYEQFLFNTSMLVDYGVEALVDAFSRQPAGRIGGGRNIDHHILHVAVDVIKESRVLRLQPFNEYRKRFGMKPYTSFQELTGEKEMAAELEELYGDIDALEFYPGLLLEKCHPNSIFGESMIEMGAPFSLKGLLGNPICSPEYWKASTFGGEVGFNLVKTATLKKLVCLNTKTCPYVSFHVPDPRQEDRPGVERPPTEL
The following applies: at 1 mM.

The term inhibition denotes the percentage by which the read-out fell short of the control. Consider `COc1cc(OC)c(C(=O)/C=C/c2ccccc2Cl)c(O)c1CN1CCN(C)CC1`, for which the Activity in test [1] was determined as 10.8%. For the same molecule, the inhibition came out at 0.1% in test [2], 68.8% in test [3], 35.5% in test [4] and 11.9% in test [5].

As for `COc1cc(OC)c(C(=O)/C=C/c2ccccc2Cl)c(O)c1CN1CCCC1`, the Activity in test [1] was 7.89%. The inhibition in test [2] worked out at 0.8%; in test [3] it was 42.5%; in test [4], 32.4%.

Consider `COc1cc(OC)c(C(=O)/C=C/c2ccccc2Cl)c(O)c1CN1CCCCC1`, for which the Activity in test [1] was determined as 18.4%. The inhibition came to 0.7% in test [2], 91.5% in test [3], 31.2% in test [4] and 30.4% in test [5].

For the molecule `COc1cc(OC)c(C(=O)/C=C/c2cccc(Br)c2)c(O)c1CN1CCOCC1`, in test [1], the Activity was 10.1%. Also, the inhibition in test [2] is 1.2%; in test [3], 22.4%; in test [4] it was 29.3%.

In the case of `COc1cc(OC)c(C(=O)/C=C/c2cccc(Br)c2)c(O)c1CN1CCCCC1`, the Activity in test [1] was 33%. In addition, the inhibition in test [2] was determined as 2.8%; in test [3] it was 87.5%; in test [4], 15.4%; in test [5] it was 21.7%.

Take `O=C(O)c1ccccc1O`: the results for the inhibition in test [2] and in test [4] were 89.2% and 23.3%, respectively.

As to `COc1cc(OC)c(C(=O)/C=C/c2ccccc2F)c(O)c1CN1CCCCC1`, the outcome in test [1] was inactive. Besides, the inhibition in test [2] turned out to be 1.4%; in test [3], 19.9%; in test [4], 56.6%.

Consider `COc1cc(OC)c(C(=O)/C=C/c2ccccc2Br)c(O)c1CN1CCCC1`, for which the Activity in test [1] came to 25%. Further, the inhibition in test [2] is 1.5%; in test [3] it was 20.4%; in test [4], 34.7%.

Consider `COc1cc(OC)c(C(=O)/C=C/c2cccc(Cl)c2)c(O)c1CN1CCN(C)CC1`, for which, in test [1], the Activity amounted to 5.2%. Moreover, the inhibition in test [2] was 1.3%; in test [3], 77.8%; in test [4], 23.7%; in test [5], 28.7%.

For `COc1cc(OC)c(C(=O)/C=C/c2ccccc2F)c(O)c1CN1CCOCC1`, the Activity in test [1] was found to be 19.2%. Moreover, the values for the inhibition in test [2], in test [3] and in test [4] were 2%, 27.1% and 21.8%, respectively.

As to `COc1cc(OC)c(C(=O)/C=C/c2ccccc2Cl)c(O)c1CN1CCOCC1`, in test [1], the Activity came out at 24.8%. In addition, the inhibition result in test [2] is “inactive”. The results for the inhibition in test [3] and in test [4] were 25.6% and 48.1%, respectively.

For the molecule `COc1cc(OC)c(C(=O)/C=C/c2ccccc2F)c(O)c1CN1CCN(C)CC1`, in test [1], the Activity is 35.3%. In addition, the inhibition entry in test [2] and in test [4] was “inactive” each time. Moreover, the values for the inhibition in test [3] and in test [5] were 44.9% and 19.2%, respectively.

As for `COc1cc(OC)c(C(=O)/C=C/c2cccc(Cl)c2)c(O)c1CN1CCCCC1`, the Activity in test [1] was found to be 20.9%. Moreover, the inhibition in test [2] is 0.5%; in test [3], 87.9%; in test [4] it was 66%; in test [5] it was 25.2%.

For `COc1cc(OC)c(C(=O)/C=C/c2ccccc2Br)c(O)c1CN1CCCCC1`, the Activity in test [1] was 58.3%. In addition, the inhibition in test [2] was 2.1%; in test [3], 69.8%; in test [4], 39.9%.

In the case of `COc1cc(OC)c(C(=O)/C=C/c2cccc(F)c2)c(O)c1CN1CCN(C)CC1`, the Activity in test [1] was 18.4%. For the same molecule, in test [2], the inhibition entry is “inactive”. The inhibition in test [3] came out at 24.6%; in test [4], 26.7%.

`COc1cc(O)c(CN2CCCC2)c(O)c1C(=O)/C=C/c1ccccc1F`: the Activity in test [1] came out at 32.9%. For the same molecule, the inhibition is 1.2% in test [2] and 21.4% in test [3]. The inhibition entry in test [4] is “inactive”.

For `COc1cc(OC)c(C(=O)/C=C/c2cccc(Br)c2)c(O)c1CN1CCCC1`, in test [1], the Activity is 35.7%. Moreover, the inhibition was found to be 1.3% in test [2], 19.9% in test [3] and 59.8% in test [4].

Regarding `COc1cc(OC)c(C(=O)/C=C/c2cccc(F)c2)c(O)c1CN1CCOCC1`, in test [1], the Activity worked out at 24%. Also, the inhibition in test [2] stood at 19.5%; in test [3] it was 38.9%; in test [4], 10.8%.

For the molecule `COc1cc(OC)c(C(=O)/C=C/c2cccc(F)c2)c(O)c1CN1CCCCC1`, the Activity in test [1] stood at 14.6%. Also, the inhibition in test [3] is 21.7%; in test [4], 7.06%.

Take `CC(=O)Oc1ccccc1C(=O)O`: in test [3], the inhibition was determined as 35.1%.

For the molecule `COc1cc(OC)c(C(=O)/C=C/c2ccccc2Br)c(O)c1CN1CCN(C)CC1`, in test [1], the Activity amounted to 27.8%. Besides, the inhibition in test [2] came to 1.2%; in test [3], 48.9%; in test [4], 42%.

Turning to `COc1cc(OC)c(C(=O)/C=C/c2cccc(F)c2)c(O)c1CN1CCCC1`, the Activity in test [1] is 11.7%. Further, the inhibition in test [2] is 1.3%; in test [3] it was 21.4%; in test [4] it was 19.4%.

In the case of `COc1cc(OC)c(C(=O)/C=C/c2cccc(Cl)c2)c(O)c1CN1CCOCC1`, the Activity in test [1] was found to be 21.9%. The inhibition in test [2] is 1.1%; in test [3], 48.2%; in test [4], 13.9%.

Regarding `COc1cc(OC)c(C(=O)/C=C/c2cccc(Cl)c2)c(O)c1CN1CCCC1`, in test [1], the Activity is 3.1%. Also, the figures for the inhibition in test [2], in test [3] and in test [4] were 0.9%, 29.6% and 14.8%, respectively.

In the case of `COc1cc(OC)c(C(=O)/C=C/c2cccc(Br)c2)c(O)c1CN1CCN(C)CC1`, the Activity in test [1] was determined as 37%. For the same molecule, the inhibition in test [2] was determined as 1.4%; in test [3], 33.3%; in test [4], 75.4%.

As to `COc1cc(OC)c(C(=O)/C=C/c2ccccc2Br)c(O)c1CN1CCOCC1`, the Activity in test [1] amounted to 16.7%. Further, the results for the inhibition in test [2], in test [3] and in test [4] were 1.6%, 42.3% and 32.8%, respectively.

With `O=c1c(O)c(-c2ccc(O)c(O)c2)oc2cc(O)cc(O)c12`, in test [1], the Activity came out at 86.3%.
